Test results as given in publication PMC6331719 (The EMBO Journal, 2018).

Experiments:
[1] = system: CFTR; test: Proximity ligation assay CFTR / P31–43, Caco-2 cells; format: binding, human; settings: short pre-incubation
In short: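 Caco-2 cells were pre-incubated up to 20 min with VX-770 (10 μM), then exposed to P31–43. Cells were fixed in 4% PFA for 15 min at room temperature and blocked with 0.1% Triton X-100/0.5% BSA. Primary antibodies were applied overnight at 4°C and Duolink probes (1:5) for 1 h at 37°C. Ligation, rolling-circle amplification, red detection and DAPI counterstain followed.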

[2] = system: IL‐15 (Caco‐2 cells); test: IL-15 production; format: cell-based, human; settings: Caco-2, VX-770 pre-treatment, P < 0.001
[3] = system: CFTR (Caco-2 cells); test: CFTR stability, ubiquitination and plasma membrane level, Caco-2 cells; format: cell-based, human; settings: Caco-2, pre-incubation with potentiator, 24 h
In short: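 Caco-2 cells homogenised and spun at 2,300 × g for 15 min, then 16,000 × g for 1 h at 4°C. The membrane pellet was solubilised in Tris–HCl pH 7.4/EDTA buffer with 1% Triton X-100 and spun at 60,000 × g for 1 h to give the plasma-membrane fraction. Fraction used for IP or immunoblot against CFTR, ubiquitin, CHIP and related markers. Potentiator VX-770 at 10 μM.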

[4] = system: BALB/c mice small intestine; test: Small intestine protein markers; format: in vivo, mouse; settings: VX-770 i.p. prior to gliadin
[5] = system: BALB/c mice small intestine; test: Small intestine cytokine protein levels; format: in vivo, mouse; settings: VX-770 i.p. prior to gliadin
In short: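 BALB/c mice kept gluten-free for at least three generations, 10 weeks old, at least 10 per group. Oral gliadin or vehicle for 4 weeks (5 mg daily for 1 week, then thrice weekly for 3 weeks). Small-intestine homogenates assayed for IL-10 and TGF-β by ELISA, read in triplicate at 450 nm. Values normalised to Bradford protein.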

[6] = system: celiac PBMC; test: Caco-2 / celiac PBMC bidimensional co-culture, cytokine release; format: cell-based, human; settings: VX-770, P < 0.01
[7] = system: CFTR (Caco‐2 cells); test: Ussing chamber, CFTR-dependent Cl- secretion in Caco-2 cells; format: cell-based, human; settings: for Protection against P31–43-mediated reduction of chloride current: pre-incubation up to 20 min, VX-770 10 μM, Vrx-532 20 μM
In short: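 Caco-2 or T84 monolayers grown on 0.4-μm Transwells to 800–1,200 Ω cm2, then mounted in Ussing chambers. Ringer both sides, 37°C, gassed with 95% O2/5% CO2. Cells pretreated 3 h with peptides (20 μg/ml) or PT gliadin (500 μg/ml), or given bath peptides (100 μM, 3–5 min) after 100 μM amiloride. VX-770 10 μM for 5 min. Forskolin 20 μM; peak CFTRinh172-sensitive Isc.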

[8] = system: TG2 and CFTR; test: Co-immunoprecipitation of TG2 and CFTR, Caco-2 cells; format: cell-based, human; settings: Caco-2, pre-treatment
[9] = system: celiac PBMC; test: Caco-2 CFTR-KO / celiac PBMC co-culture, cytokine release; format: cell-based, human; settings: VX-770, P31–43 and P57–68 challenge
[10] = system: Caco‐2 cells; test: F-actin confocal staining, Caco-2 cells; format: cell-based, human; settings: Caco-2, 24 h, VX-770
[11] = system: CFTR (small intestine, BALB/c mice); test: Ussing chamber, small intestine of BALB/c mice; format: in vivo, mouse; settings: VX-770 i.p. 15 min prior to gliadin, 4 weeks
In short: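 BALB/c mice on a gluten-free diet for ≥3 generations were given oral gliadin (5 mg daily for 1 week, then thrice weekly for 3 weeks) ± VX-770; n = 10 per group. Small intestine tissue was mounted in Ussing chambers with identical Ringer on both sides, at 37°C, stirred and gassed with 95% O2/5% CO2.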

[12] = system: NOD mice; test: Gliadin-challenged NOD mice; format: in vivo, mouse; settings: gliadin after diabetes onset, VX-770 i.p.
In short: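 Female NOD mice with diabetes (blood glucose > 250 mg/dl, monitored weekly) were used at 12–13 weeks. They were challenged orally with gliadin for 4 consecutive weeks. VX-770 was given intraperitoneally 15 min before each challenge. n = 10 mice per group.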

[13] = system: TG2; test: TG2 activity and TG2-catalysed crosslinking in Caco-2 cells; format: cell-based, human; settings: Caco-2, Ca2+ pulse, BAP incorporation
[14] = system: CFTR (Caco-2 and T84 cells); test: Iodide efflux by SPQ in intestinal epithelial cells; format: cell-based, human; settings: 20 min pre-treatment with potentiator, n = 3
[15] = system: IL‐15 (Caco‐2 cells); test: IL-15 in lower compartment of bidimensional culture; format: cell-based, human; settings: VX-770, P < 0.001 vs. peptide combination
[16] = system: BALB/c mice; test: Intestinal permeability; format: in vivo, mouse; settings: VX-770 i.p. prior to gliadin, 4 weeks
In short: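 BALB/c mice kept ≥3 generations on a gluten-free diet were gavaged with gliadin (5 mg daily for 1 week, then thrice weekly for 3 weeks) ± intraperitoneal VX-770 15 min before; n = 10 per group. FITC-D4000 (600 mg/kg) was gavaged, and cardiac blood taken 1 h later. Plasma was diluted 1:1 in PBS and read at ex 485/em 528 nm against standards (50–0.312 μg/ml). Values are means ± SD of triplicate pooled samples.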

[17] = system: Caco‐2 cells; test: Epithelial stress / innate immune markers by immunoblot, Caco-2 cells; format: cell-based, human
[18] = system: CFTR; test: Co-immunoprecipitation of CFTR with biotinylated peptide, Caco-2 cells; format: binding, human; settings: short pre-incubation, Caco-2
[19] = system: NOD‐DQ8 mice; test: Gliadin-challenged NOD-DQ8 mice; format: in vivo, mouse; settings: gliadin 4 weeks, VX-770 i.p.
In short: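 NOD.[…] AB0null mice expressing HLA-DQ8 (congenic NOD background), 10 per group. Oral gliadin or vehicle for 4 weeks: 5 mg daily for 1 week, then 5 mg thrice weekly for 3 weeks. VX-770 given intraperitoneally 15 min before each gliadin challenge.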

[20] = system: Caco‐2CFTR‐KO cells; test: IL-15 production and ERK1/2 phosphorylation, Caco-2 CFTR-KO cells; format: cell-based, human
[21] = system: wild‐type mouse CFTR; settings: ref Cui & McCarty, 2015; Cui et al, 2016; Zeng et al, 2017; cited from earlier work
[22] = system: Caco‐2 cells; test: Endosomal trafficking markers, Caco-2 cells; format: cell-based, human; settings: for Protection from P31–43 effects on BECN1, hVps34, UVRAG, Rab5, Rab7: Caco-2, pre-incubation with potentiator
In short: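 Endosomal fractions isolated from treated and untreated Caco-2 cells. Rab5 and Rab7 immunoblotted, with EEA-1 as loading control. Densitometry reported as mean ± SD of triplicate independent experiments. Potentiator VX-770 used at 10 μM.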

[23] = system: BALB/c mice small intestine; test: Small intestine transcript levels, BALB/c mice; format: in vivo, mouse; settings: VX-770 i.p. prior to gliadin
[24] = system: duodenal biopsies from CD patients; test: Duodenal biopsies from CD patients, CD3+CD25+ cells in lamina propria; format: cell-based, human; settings: Vrx-532 20 μM, 3 h pre-incubation

## CC(C)(C)c1cc(C(C)(C)C)c(NC(=O)c2c[nH]c3ccccc3c2=O)cc1O [VX‐770]
[1]
  Effect of VX-770 on P31–43 interaction with CFTR (proximity ligation assay): abolished the interaction of P31–43 with CFTR
[2]
  P31–43-induced IL-15 production: prevented the P31–43‐induced production of IL‐15
[3]
  Prevention of P31–43 effects on CFTR stability / plasma membrane level: prevented
[4]
  NKG2D upregulation on intraepithelial lymphocytes: counteracted
  NLRP3 expression: counteracted gliadin‐induced NLRP3 expression
  TG2 protein levels: opposed the ability of gliadin to increase TG2 protein levels
[4]; 4 weeks
  NHERF-1 depletion: abrogated the depletion of NHERF‐1
[5]
  IL-10 and TGF-β production: improved IL‐10 and TGF‐β production
  IL-21 expression: inhibited the gliadin‐induced expression of IL‐21
[5]; P < 0.001
  IL-15, IL-17A and IFN-γ mRNA and protein: prevented the gliadin‐induced upregulation of IL‐15, IL‐17A, and IFN‐γ mRNA
[6]
  IL-10 levels: increased IL‐10 levels
  Prevention of IFN-γ production: prevented the production of IFN‐γ by PT gliadin or peptide combination
[7]; P31–43 100 μM then VX-770 10 μM then Fsk
  Effect of VX-770 on chloride current when added after P31–43: poorly active
[7]
  Protection against P31–43-mediated reduction of chloride current: prevented
[8]
  Prevention of P31–43-induced TG2–CFTR interaction: abolished the P31–43‐induced interaction of TG2 and CFTR
[9]
  Prevention of IFN-γ production with Caco-2 CFTR-KO: failed to prevent the production of IFN‐γ by celiac PBMC
[10]
  Formation of F-actin stress fibers induced by P31–43: negated the capacity of P31–43 to induce the formation of F‐actin stress fibers
[11]
  CFTR function and protein expression, gliadin-sensitive mice: prevented the gliadin‐induced decrease in CFTR function (Fig 5A) and protein expression
[12]
  Protective effects in NOD mice: protective effects of VX‐770 were confirmed in NOD mice
[13]
  Effect on TG2-mediated transamidation reactions itself: no impact on TG2‐mediated transamidation reactions
[14]
  Protection of iodide efflux against P31–43: protecting intestinal epithelial cells against P31–43‐mediated CFTR inhibition
[15]
  Prevention of IL-15 accumulation: prevented by VX‐770
[16]
  Intestinal permeability: prevented the gliadin‐induced increase in intestinal permeability
[17]; Caco-2, VX-770
  Prevention of P31–43-induced NF-κB p65 translocation, NLRP3 expression, caspase-1 cleavage: prevented additional pro‐inflammatory P31–43 effects
[17]; Caco-2, pre-incubation with VX-770
  Protection from P31–43-induced epithelial stress (PPARγ, phERK1/2, HSP70): protected Caco‐2 cells from signs of P31–43‐induced epithelial stress
[18]
  Effect of VX-770 on P31–43 interaction with CFTR (co-immunoprecipitation): abolished the interaction of P31–43 with CFTR
[19]
  Protective effects in NOD-DQ8 mice: in NOD‐DQ8 mice as well
[20]
  IL-15 expression and ERK1/2 phosphorylation in CFTR-KO cells: failed to modulate both IL‐15 expression and ERK1/2 phosphorylation in Caco‐2CFTR‐KO cells
[21]
  Potentiation of wild-type mouse CFTR channel function: potentiate the ion channel function of wild‐type mouse CFTR
[22]; Caco-2
  P31–43-mediated increase in CD71 cell surface expression: blocked the P31–43‐mediated increase in the cell surface expression of transferrin receptor
[22]
  Protection from P31–43 effects on BECN1, hVps34, UVRAG, Rab5, Rab7: counteracted
[22]; Caco-2 pre-incubated with SIgA 1 h at 4°C
  P31–43-induced CD71–SIgA interaction: abrogated the ability of P31–43 to increase the interaction of CD71 with SIgA
[23]
  Rorc and Tbet: downregulated upon VX‐770 treatment

## Cc1ccc(O)c(-c2cc(-c3ccccc3)n[nH]2)c1 [Vrx‐532]
[3]
  Prevention of P31–43 effects on CFTR stability / plasma membrane level: prevented
[7]
  Protection against P31–43-mediated reduction of chloride current: prevented
[14]
  Protection of iodide efflux against P31–43: protecting intestinal epithelial cells against P31–43‐mediated CFTR inhibition
[24]
  Abrogation of gliadin-peptide-induced CD3+CD25+ cell increase: highly effective in abrogating these effects of gliadin peptides
[22]
  Protection from P31–43 effects on BECN1, hVps34, UVRAG, Rab5, Rab7: counteracted
